Results from ChEMBL document CHEMBL2157912, “Pyrido[1,2-a]pyrimidin-4-ones as antiplasmodial falcipain-2 inhibitors” (Bioorg Med Chem, 2012).

Experiments:
Plasmodium falciparum [1] = experiment: Inhibition of recombinant Plasmodium falciparum falcipain 2 at 10 uM preincubated for 10 mins before addition of Z-Phe-Arg-AMC substrate by fluorescence spectrophotometry
Method in brief: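 Soluble recombinant FP-2 (30 nM) preincubated with compound at 10 µM for 10 min at room temperature in 100 mM sodium acetate pH 5.5 with 10 mM DTT. Compound was diluted from DMSO stock. Z-Phe-Arg-AMC was then added (25 µM final), and fluorescence (ex 355/em 460 nm) was followed for 10 min at room temperature. % inhibition = [1 − Ftest/Fcontrol]×100; mean of three independent determinations.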

[2] = Inhibition of recombinant Plasmodium falciparum falcipain 2 incubated with compound for 10 mins before addition of Z-Phe-Arg-AMC substrate by fluorescence spectrophotometry
Method in brief: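 FP-2 (30 nM) was preincubated for 10 min at room temperature with a series of fixed compound concentrations (from DMSO stock) in 100 mM sodium acetate pH 5.5, 10 mM DTT. Z-Phe-Arg-AMC was added to 25 µM final and AMC fluorescence (355/460 nm) monitored 10 min. IC50 was determined only for compounds reaching ≥40% inhibition at 10 µM; values are means of three independent determinations.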

Plasmodium falciparum [3] = experiment: Inhibition of recombinant Plasmodium falciparum falcipain 2 at 2 uM preincubated for 10 mins before addition of Z-Phe-Arg-AMC substrate by fluorescence spectrophotometry

| SMILES | inhibition (Plasmodium falciparum [1]) | IC50 [2] | inhibition (Plasmodium falciparum [3]) |
| --- | --- | --- | --- |
| O=C(NCc1ccc2c(c1)OCO2)c1cnc2ccc(Cl)cn2c1=O | 24% |  |  |
| O=C(NCCCN1CCOCC1)Nc1cnc2ccccn2c1=O | 25% |  |  |
| O=C(Nc1cnc2ccccn2c1=O)OCc1ccccn1 | 18% |  |  |
| O=C(NCCN1CCOCC1)Nc1cnc2ccc(Cl)cn2c1=O | 68% | 7 µM |  |
| COc1ccc(N2CCN(C(=O)Nc3cnc4cc(C)ccn4c3=O)CC2)cc1 | 46% | 19 µM |  |
| Cc1ccn2c(=O)c(NC(=O)NCCc3cccs3)cnc2c1 | 45% | 21 µM |  |
| COc1ccc(CNC(=O)Nc2cnc3ccccn3c2=O)cc1 | 18% |  |  |
| Cc1ccn2c(=O)c(NC(=O)N3CCN(c4ccccn4)CC3)cnc2c1 | 37% |  |  |
| COCCNC(=O)Nc1cnc2ccccn2c1=O | 31% |  |  |
| O=C(NCc1ccc(Cl)cc1)Nc1cnc2ccccn2c1=O | 39% |  |  |
| COCCNC(=O)Nc1cnc2cc(C)ccn2c1=O | 63% | 6 µM |  |
| Cc1ccn2c(=O)c(NC(=O)NCCN3CCOCC3)cnc2c1 | 27% |  |  |
| COc1ccc(N2CCN(C(=O)Nc3cnc4ccccn4c3=O)CC2)cc1 | 43% |  |  |
| O=C(NCCc1cccs1)Nc1cnc2ccc(Cl)cn2c1=O | 42% | 23 µM |  |
| O=C(Nc1cnc2ccccn2c1=O)OCc1ccccc1 | 12% |  |  |
| COc1ccc(N2CCN(C(=O)Nc3cnc4ccc(Cl)cn4c3=O)CC2)cc1 | 36% |  |  |
| Cc1ccn2c(=O)c(NC(=O)OCc3ccccc3)cnc2c1 | 31% |  |  |
| O=C(Nc1cnc2ccc(Cl)cn2c1=O)N1CCN(c2ccccn2)CC1 | 41% | 12 µM |  |
| CC(=O)NCCNC(=O)Nc1cnc2cc(C)ccn2c1=O | 15% |  |  |
| Cc1ccn2c(=O)c(C(=O)NCc3ccc(F)cc3)cnc2c1 | 6% |  |  |
| CC(C)C[C@H](NC(=O)[C@H]1O[C@@H]1C(=O)O)C(=O)NCCCCN=C(N)N [E-64] |  | 0.02 µM | 92% |
| O=C(NCc1ccc2c(c1)OCO2)c1cnc2ccccn2c1=O | 7% |  |  |
| CC(=O)NCCNC(=O)Nc1cnc2ccccn2c1=O | 46% | 16 µM |  |
| Cc1ccn2c(=O)c(NC(=O)OCc3ccccn3)cnc2c1 | 42% | 18 µM |  |
| O=C(Nc1cnc2ccccn2c1=O)N1CCN(c2ccccn2)CC1 | 46% | 15 µM |  |
| O=C(NCCc1cccs1)Nc1cnc2ccccn2c1=O | 44% | 14 µM |  |
| Cc1ccn2c(=O)c(NC(=O)N3CCN(C(c4ccccc4)c4ccccc4)CC3)cnc2c1 | 23% |  |  |
